# Measured values from ChEMBL document CHEMBL3769318, “The Rational Design of Selective Benzoxazepin Inhibitors of the α-Isoform of Phosphoinositide 3-Kinase Culminating in the Identification of (S)-2-((2-(1-Isopropyl-1H-1,2,4-triazol-5-yl)-5,6-dihydrobenzo[f]imidazo[1,2-d][1,4]oxazepin-9-yl)oxy)propanamide (GDC-0326)” (J Med Chem, 2016).
# Experiments:
# Cytochrome P450 3A4 = Cytochrome P450 3A4 (Homo sapiens, UniProt P08684); experiment: Inhibition of CYP3A4 (unknown origin); assay type: ADME
# [1] = Antiproliferative activity against human MCF7-neo/Her2 cells after 3 days by luminescence plate reader method; assay type: functional, cell-based; conditions: 72 h
# [2] = Clearance in Cynomolgus monkey at 1 mg/kg, iv; assay type: ADME, organism-based, Macaca fascicularis; conditions: in vivo
# Canis familiaris [3] = experiment: Oral bioavailability in Beagle dog at 2 mg/kg; assay type: ADME, organism-based, Canis lupus familiaris; conditions: in vivo
# In short: (§1)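 Single oral dose at 2 mg/kg in 0.5% methylcellulose with 0.2% Tween 80, given to beagle dogs or male cynomolgus monkeys; the IV reference was 1 mg/kg in 60% PEG400/10% ethanol.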
# [4] = Antiproliferative activity against human PC3 cells after 4 days by luminescence plate reader method; assay type: functional, cell-based; conditions: PC-3, 96 h
# [5] = Plasma protein binding in Cynomolgus monkey at 5 uM after 4 hrs by LC-MS/MS analysis; assay type: ADME, cell-free, Macaca fascicularis; conditions: read-out: PPB (converted)
# In short: (§2)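 Equilibrium dialysis of pooled plasma (n ≥ 3) spiked with compound at 5 µM total against PBS pH 7.4, 37 °C, 5% CO2, for 4 h; plasma and buffer concentrations measured by LC-MS/MS; percent unbound calculated as buffer/plasma ×100.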
# [6] = Antitumor activity against human KPL4 cells xenografted in SCID beige mouse assessed as tumor growth inhibition at 3.25 mg/kg, po qd for 21 days; assay type: functional; conditions: 504 h, read-out: TGI
# In short: (§3)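 KPL-4 breast cancer xenografts grown in scid beige mice; oral dosing once daily for 21 days in MCT vehicle (0.5% methylcellulose/0.2% Tween-80) at 0.78–25 mg/kg, 10 animals per group; tumor volumes fitted and tumor growth inhibition calculated versus vehicle-treated mice.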
# Cytochrome P450 2C9 = Cytochrome P450 2C9 (Homo sapiens, UniProt P11712); experiment: Inhibition of CYP2C9 (unknown origin); assay type: ADME
# Sequence of Cytochrome P450 2C9 (P11712 whole entry): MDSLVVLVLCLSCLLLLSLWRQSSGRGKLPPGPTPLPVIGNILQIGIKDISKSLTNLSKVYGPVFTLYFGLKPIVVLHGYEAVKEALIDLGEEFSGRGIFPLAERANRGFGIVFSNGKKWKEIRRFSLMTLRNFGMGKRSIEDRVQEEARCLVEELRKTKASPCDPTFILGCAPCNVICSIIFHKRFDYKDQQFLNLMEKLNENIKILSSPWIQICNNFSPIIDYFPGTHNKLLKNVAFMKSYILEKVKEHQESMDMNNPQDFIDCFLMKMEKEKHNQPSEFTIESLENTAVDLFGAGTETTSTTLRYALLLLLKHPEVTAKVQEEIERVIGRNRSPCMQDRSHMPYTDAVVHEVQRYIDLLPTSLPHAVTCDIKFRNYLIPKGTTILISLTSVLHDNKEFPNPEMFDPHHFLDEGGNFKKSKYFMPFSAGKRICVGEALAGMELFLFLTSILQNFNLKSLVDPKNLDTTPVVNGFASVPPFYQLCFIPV
# [7] = Oral bioavailability in Cynomolgus monkey at 2 mg/kg; assay type: ADME, organism-based, Macaca fascicularis; conditions: in vivo; in short: as §1
# [8] = Cmax in NCR nude mouse at 25 mg/kg, po; assay type: ADME, organism-based; design: dose 25 mg/kg, route oral; conditions: in vivo
# [9] = Oral bioavailability in NCR nude mouse at 25 mg/kg; assay type: ADME, organism-based; conditions: in vivo
# [10] = Clearance in Sprague-Dawley rat at 1 mg/kg, iv; assay type: ADME, organism-based; conditions: in vivo
# [11] = Antitumor activity against human KPL4 cells xenografted in SCID beige mouse assessed as tumor growth inhibition at 1.56 mg/kg, po qd for 21 days; assay type: functional; conditions: 504 h, read-out: TGI; in short: as §3
# [12] = Oral bioavailability in Sprague-Dawley rat at 5 mg/kg; assay type: ADME, organism-based; conditions: in vivo
# In short: (§4)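 Male Sprague-Dawley rats dosed PO at 5 mg/kg in 0.5% methylcellulose/0.2% Tween 80 (MCT); the IV reference arm was 1 mg/kg in 60% PEG400/10% ethanol.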
# [13] = Cmax in Beagle dog at 2 mg/kg, po; assay type: ADME, organism-based, Canis lupus familiaris; design: dose 2 mg/kg, route oral; conditions: in vivo; in short: as §1
# KPL4 = experiment: Antitumor activity against human KPL4 cells xenografted in po dosed SCID beige mouse assessed as tumor growth inhibition administered daily for 21 days; assay type: functional, organism-based; in short: as §3
# Cytochrome P450 2D6 = Cytochrome P450 2D6 (Homo sapiens, UniProt P10635); experiment: Inhibition of CYP2D6 (unknown origin); assay type: ADME
# Sequence of Cytochrome P450 2D6 (P10635 whole entry): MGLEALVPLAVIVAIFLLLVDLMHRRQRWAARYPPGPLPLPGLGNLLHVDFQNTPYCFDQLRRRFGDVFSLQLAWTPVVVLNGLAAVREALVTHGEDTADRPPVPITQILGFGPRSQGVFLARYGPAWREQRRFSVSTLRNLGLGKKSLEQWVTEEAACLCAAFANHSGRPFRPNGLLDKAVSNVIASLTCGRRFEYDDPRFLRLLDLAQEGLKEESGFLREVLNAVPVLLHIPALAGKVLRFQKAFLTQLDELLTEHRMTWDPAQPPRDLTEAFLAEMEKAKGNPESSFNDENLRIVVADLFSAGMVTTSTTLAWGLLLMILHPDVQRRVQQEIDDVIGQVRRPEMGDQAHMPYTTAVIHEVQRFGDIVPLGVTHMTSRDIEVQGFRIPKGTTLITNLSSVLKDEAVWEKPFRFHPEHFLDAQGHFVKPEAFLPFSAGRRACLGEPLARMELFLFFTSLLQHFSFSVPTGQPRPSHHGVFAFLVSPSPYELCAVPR
# [14] = Thermodynamic solubility of compound at pH 7.4; assay type: physicochemical; conditions: buffer, read-out: Therm_solubility
# [15] = Plasma protein binding in Beagle dog at 5 uM after 4 hrs by LC-MS/MS analysis; assay type: ADME, cell-free, Canis lupus familiaris; conditions: read-out: PPB (converted); in short: as §2
# [16] = Antitumor activity against human MCF7-neo/Her2 cells xenografted in mouse assessed as tumor growth inhibition at 12.5 mg/kg, po qd for 21 days; assay type: functional; conditions: 504 h, read-out: TGI
# In short: (§5)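 MCF7-neo/HER2 breast cancer xenografts grown in nude mice; daily oral dosing for 21 days in 0.5% methylcellulose/0.2% Tween-80 vehicle at 0.78–25 mg/kg, 10 animals per group; fitted tumor volumes compared against vehicle-treated mice to give tumor growth inhibition.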
# [17] = Antitumor activity against human MCF7-neo/Her2 cells xenografted in mouse assessed as tumor growth inhibition at 1.56 mg/kg, po qd for 21 days; assay type: functional; conditions: 504 h, read-out: TGI; in short: as §5
# [18] = AUC in Sprague-Dawley rat at 5 mg/kg, po; assay type: ADME, organism-based; conditions: in vivo; in short: as §4
# [19] = Plasma protein binding in CD-1 mouse at 5 uM after 4 hrs by LC-MS/MS analysis; assay type: ADME, cell-free; conditions: CD-1, mouse, read-out: PPB (converted); in short: as §2
# Homo sapiens = experiment: Antitumor activity against human MCF7-neo/Her2 cells xenografted in po dosed nude mouse assessed as tumor growth inhibition administered daily for 21 days; assay type: functional, organism-based; in short: as §5
# Canis familiaris [20] = experiment: AUC in Beagle dog at 2 mg/kg, po; assay type: ADME, organism-based, Canis lupus familiaris; conditions: in vivo
# Mus musculus [21] = experiment: Decrease in phosphorylated Akt in mouse xenografted with human MCF7-neo/Her2 cells at 6.25 mg/kg administered as single dose after 1 hr by immunoassay; assay type: functional
# In short: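 Mice bearing MCF7-neo/HER2 tumors given a single oral dose in MCT vehicle; tumors collected 1 h later. Phospho-Akt Ser473 and total Akt measured by Mesoscale Discovery immunoassay and expressed as pAkt/tAkt relative to vehicle; four animals per group; unbound plasma drug measured at the same time.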
# [22] = AUC in NCR nude mouse at 25 mg/kg, po; assay type: ADME, organism-based; conditions: in vivo
# Mus musculus [23] = experiment: Toxicity in SCID beige mouse xenografted with human KPL4 cells assessed as body weight loss upto 12.5 mg/kg, po; assay type: organism-based; conditions: in vivo
# [24] = Cytotoxicity against human KPL4 cells after 4 days by luminescence plate reader method; assay type: functional, cell-based; conditions: KPL4, 96 h
# [25] = Antitumor activity against human KPL4 cells xenografted in SCID beige mouse assessed as tumor growth inhibition at 6.25 mg/kg, po qd for 21 days; assay type: functional; conditions: 504 h, read-out: TGI; in short: as §3
# [26] = target: Phosphatidylinositol 4-phosphate 3-kinase C2 domain-containing subunit beta (Homo sapiens) (UniProt O00750); experiment: Inhibition of PI3KC2b (unknown origin) at 1 uM
# Sequence of Phosphatidylinositol 4-phosphate 3-kinase C2 domain-containing subunit beta (Homo sapiens) (O00750 whole entry, the tested form may be a part): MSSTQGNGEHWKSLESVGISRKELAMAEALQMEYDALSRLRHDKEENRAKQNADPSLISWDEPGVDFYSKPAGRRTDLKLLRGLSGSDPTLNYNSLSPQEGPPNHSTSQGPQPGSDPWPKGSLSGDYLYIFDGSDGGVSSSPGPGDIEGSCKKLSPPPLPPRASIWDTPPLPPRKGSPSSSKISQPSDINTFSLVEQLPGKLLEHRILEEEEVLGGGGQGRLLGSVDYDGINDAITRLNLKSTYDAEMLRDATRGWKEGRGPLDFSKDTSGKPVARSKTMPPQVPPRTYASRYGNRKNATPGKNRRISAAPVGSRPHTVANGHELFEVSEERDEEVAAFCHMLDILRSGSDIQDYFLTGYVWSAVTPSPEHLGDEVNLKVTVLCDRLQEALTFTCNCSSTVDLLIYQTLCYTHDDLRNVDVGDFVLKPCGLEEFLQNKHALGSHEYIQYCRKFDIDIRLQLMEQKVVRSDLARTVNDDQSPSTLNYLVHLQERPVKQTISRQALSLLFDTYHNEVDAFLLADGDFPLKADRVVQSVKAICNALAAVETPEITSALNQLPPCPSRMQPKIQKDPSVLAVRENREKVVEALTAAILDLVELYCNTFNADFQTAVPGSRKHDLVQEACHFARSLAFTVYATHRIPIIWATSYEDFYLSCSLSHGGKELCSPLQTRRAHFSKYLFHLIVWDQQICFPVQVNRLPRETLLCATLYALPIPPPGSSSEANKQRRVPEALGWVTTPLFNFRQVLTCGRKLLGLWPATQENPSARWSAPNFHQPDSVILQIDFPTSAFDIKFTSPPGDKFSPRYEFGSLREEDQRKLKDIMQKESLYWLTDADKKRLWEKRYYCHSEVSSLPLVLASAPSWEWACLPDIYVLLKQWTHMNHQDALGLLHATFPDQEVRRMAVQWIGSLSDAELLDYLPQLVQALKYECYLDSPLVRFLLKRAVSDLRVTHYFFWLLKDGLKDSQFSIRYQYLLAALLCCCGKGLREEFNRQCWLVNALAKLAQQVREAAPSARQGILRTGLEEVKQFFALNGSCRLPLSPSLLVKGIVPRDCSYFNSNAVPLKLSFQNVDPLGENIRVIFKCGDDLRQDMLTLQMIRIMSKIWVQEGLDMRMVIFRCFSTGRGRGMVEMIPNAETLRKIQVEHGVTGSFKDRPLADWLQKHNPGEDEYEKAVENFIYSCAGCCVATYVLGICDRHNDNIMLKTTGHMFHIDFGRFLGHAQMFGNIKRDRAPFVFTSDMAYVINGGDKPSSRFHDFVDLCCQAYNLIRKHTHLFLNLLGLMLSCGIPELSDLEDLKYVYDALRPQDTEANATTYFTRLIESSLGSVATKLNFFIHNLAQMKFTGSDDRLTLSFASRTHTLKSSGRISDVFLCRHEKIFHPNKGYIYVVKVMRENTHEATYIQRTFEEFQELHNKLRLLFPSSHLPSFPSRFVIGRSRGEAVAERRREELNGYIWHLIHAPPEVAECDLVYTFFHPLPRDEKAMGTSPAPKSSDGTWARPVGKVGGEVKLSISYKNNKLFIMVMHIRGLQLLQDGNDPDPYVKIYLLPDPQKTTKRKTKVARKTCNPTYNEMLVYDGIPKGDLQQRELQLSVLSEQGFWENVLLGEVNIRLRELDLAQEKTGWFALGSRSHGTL
# In short: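 Kinase panel screen of 235 kinases at Invitrogen with compound at 1 µM; read-out was percent inhibition.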
# [27] = Antitumor activity against human MCF7-neo/Her2 cells xenografted in mouse assessed as tumor growth inhibition at 0.78 mg/kg, po qd for 21 days; assay type: functional; conditions: 504 h, read-out: TGI; in short: as §5
# [28] = Cmax in Cynomolgus monkey at 2 mg/kg, po; assay type: ADME, organism-based, Macaca fascicularis; design: dose 2 mg/kg, route oral; conditions: in vivo; in short: as §1
# [29] = Apparent permeability from apical to basolateral side in MDCK cells; assay type: ADME, cell-based, Canis lupus familiaris; conditions: dog
# [30] = Volume of distribution at steady state in Cynomolgus monkey at 1 mg/kg, iv; assay type: ADME, organism-based, Macaca fascicularis; conditions: in vivo, read-out: Vdss
# [31] = Clearance in NCR nude mouse at 1 mg/kg, iv; assay type: ADME, organism-based; conditions: in vivo
# [32] = Volume of distribution at steady state in Sprague-Dawley rat at 1 mg/kg, iv; assay type: ADME, organism-based; conditions: in vivo, read-out: Vdss
# Cytochrome P450 2C19 = Cytochrome P450 2C19 (Homo sapiens, UniProt P33261); experiment: Inhibition of CYP2C19 (unknown origin); assay type: ADME
# Sequence of Cytochrome P450 2C19 (P33261 whole entry): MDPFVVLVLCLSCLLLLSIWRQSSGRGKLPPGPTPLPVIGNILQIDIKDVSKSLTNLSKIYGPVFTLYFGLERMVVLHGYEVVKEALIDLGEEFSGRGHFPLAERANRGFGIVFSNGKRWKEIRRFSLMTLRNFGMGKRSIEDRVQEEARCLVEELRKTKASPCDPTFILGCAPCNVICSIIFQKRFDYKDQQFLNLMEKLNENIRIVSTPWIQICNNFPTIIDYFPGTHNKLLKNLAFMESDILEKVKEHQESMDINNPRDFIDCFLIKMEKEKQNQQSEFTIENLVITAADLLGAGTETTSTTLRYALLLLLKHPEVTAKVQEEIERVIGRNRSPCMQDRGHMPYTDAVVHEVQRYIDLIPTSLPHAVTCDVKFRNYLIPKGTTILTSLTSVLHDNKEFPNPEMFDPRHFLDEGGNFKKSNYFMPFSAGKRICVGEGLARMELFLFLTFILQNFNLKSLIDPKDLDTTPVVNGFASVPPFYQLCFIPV
# [33] = Antitumor activity against human MCF7-neo/Her2 cells xenografted in mouse assessed as tumor growth inhibition at 3.25 mg/kg, po qd for 21 days; assay type: functional; conditions: 504 h, read-out: TGI; in short: as §5
# [34] = Antitumor activity against human KPL4 cells xenografted in SCID beige mouse assessed as tumor growth inhibition at 0.78 mg/kg, po qd for 21 days; assay type: functional; conditions: 504 h, read-out: TGI; in short: as §3
# Cytochrome P450 1A2 = target: T1, Cytochrome P450 1A2 (Homo sapiens, UniProt P05177); experiment: Inhibition of CYP1A2 (unknown origin); assay type: ADME
# T1 sequence (P05177 whole entry): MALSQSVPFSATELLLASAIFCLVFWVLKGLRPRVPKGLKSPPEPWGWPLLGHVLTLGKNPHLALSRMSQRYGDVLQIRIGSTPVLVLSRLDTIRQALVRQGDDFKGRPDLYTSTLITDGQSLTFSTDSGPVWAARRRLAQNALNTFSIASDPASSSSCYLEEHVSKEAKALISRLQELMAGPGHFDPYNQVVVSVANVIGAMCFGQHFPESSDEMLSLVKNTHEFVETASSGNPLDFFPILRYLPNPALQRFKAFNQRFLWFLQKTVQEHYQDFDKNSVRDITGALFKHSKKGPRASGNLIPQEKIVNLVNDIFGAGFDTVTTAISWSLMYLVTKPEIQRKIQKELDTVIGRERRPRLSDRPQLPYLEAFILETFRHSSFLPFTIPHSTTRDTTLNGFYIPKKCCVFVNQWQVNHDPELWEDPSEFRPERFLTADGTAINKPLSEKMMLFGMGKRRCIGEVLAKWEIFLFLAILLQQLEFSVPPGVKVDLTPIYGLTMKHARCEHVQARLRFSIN
# [35] = Cmax in Sprague-Dawley rat at 5 mg/kg, po; assay type: ADME, organism-based; design: dose 5 mg/kg, route oral; conditions: in vivo; in short: as §4
# [36] = AUC in Cynomolgus monkey at 2 mg/kg, po; assay type: ADME, organism-based, Macaca fascicularis; conditions: in vivo
# [37] = Antitumor activity against human KPL4 cells xenografted in SCID beige mouse assessed as tumor growth inhibition at 12.5 mg/kg, po qd for 21 days; assay type: functional; conditions: 504 h, read-out: TGI; in short: as §3
# [38] = Plasma protein binding in Sprague-Dawley rat at 5 uM after 4 hrs by LC-MS/MS analysis; assay type: ADME, cell-free; conditions: read-out: PPB (converted); in short: as §2
# [39] = Volume of distribution at steady state in Beagle dog at 1 mg/kg, iv; assay type: ADME, organism-based, Canis lupus familiaris; conditions: in vivo, read-out: Vdss
# Mus musculus [40] = experiment: Volume of distribution at steady state in NCR nude mouse at 1 mg/kg, iv; conditions: in vivo
# [41] = Antitumor activity against human MCF7-neo/Her2 cells xenografted in mouse assessed as tumor growth inhibition at 6.25 mg/kg, po qd for 21 days; assay type: functional; conditions: 504 h, read-out: TGI; in short: as §5
# Sequence of Cytochrome P450 3A4 (P08684 whole entry): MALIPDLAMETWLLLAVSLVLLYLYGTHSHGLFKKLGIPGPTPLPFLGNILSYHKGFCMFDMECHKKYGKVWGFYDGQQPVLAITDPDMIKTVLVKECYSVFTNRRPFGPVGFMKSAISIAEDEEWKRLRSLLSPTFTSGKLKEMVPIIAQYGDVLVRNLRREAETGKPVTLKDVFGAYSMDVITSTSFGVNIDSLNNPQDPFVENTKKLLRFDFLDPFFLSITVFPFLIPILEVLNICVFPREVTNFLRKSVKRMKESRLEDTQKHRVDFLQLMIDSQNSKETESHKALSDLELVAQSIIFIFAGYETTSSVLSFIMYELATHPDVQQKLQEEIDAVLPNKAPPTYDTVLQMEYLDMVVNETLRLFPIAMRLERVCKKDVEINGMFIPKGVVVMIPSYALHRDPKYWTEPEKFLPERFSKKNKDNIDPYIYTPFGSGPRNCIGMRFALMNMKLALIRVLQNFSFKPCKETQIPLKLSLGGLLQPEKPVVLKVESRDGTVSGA
smiles,measurement,setting,value
CC(C)n1ncnc1-c1cn2c(n1)-c1ccc(O[C@@H](C)C(N)=O)cc1OCC2,IC50,Cytochrome P450 3A4,> 10 µM
same,EC50,[1],0.1 µM
same,clearance,[2],0.78 L/h/kg
same,F,Canis familiaris [3],100%
same,EC50,[4],2.2 µM
same,"fraction unbound at 4 h, 5 µM",[5],0.61
same,inhibition in vivo at 3.25 mg/kg,[6],97%
same,IC50,Cytochrome P450 2C9,> 10 µM
same,bioavailability,[7],72%
same,Cmax,[8],31 µM
same,bioavailability,[9],55%
same,clearance,[10],0.6 L/h/kg
same,inhibition in vivo at 1.56 mg/kg,[11],97%
same,bioavailability,[12],120%
same,Cmax,[13],2.1 µM
same,Activity,KPL4,Dose-dependent effect
same,IC50,Cytochrome P450 2D6,> 10 µM
same,solubility thermodynamic,[14],0.082 mg/mL
same,"fraction unbound at 4 h, 5 µM",[15],0.62
same,inhibition in vivo at 12.5 mg/kg,[16],110%
same,inhibition in vivo at 1.56 mg/kg,[17],79%
same,AUC,[18],25.4 µM·h
same,"fraction unbound at 4 h, 5 µM",[19],0.6
same,Activity,Homo sapiens,Dose-dependent effect
same,AUC,Canis familiaris [20],2.4 µM·h
same,inhibition in vivo at 6.25 mg/kg,Mus musculus [21],78%
same,AUC,[22],74 µM·h
same,Activity,Mus musculus [23],< 10%
same,EC50,[24],0.06 µM
same,inhibition in vivo at 6.25 mg/kg,[25],122%
same,inhibition,[26],61%
same,inhibition in vivo at 0.78 mg/kg,[27],73%
same,Cmax,[28],1.5 µM
same,Papp A→B,[29],130 nm/s
same,Vd,[30],1.5 L/kg
same,clearance,[31],0.48 L/h/kg
same,Vd,[32],1.5 L/kg
same,IC50,Cytochrome P450 2C19,> 10 µM
same,inhibition in vivo at 3.25 mg/kg,[33],83%
same,inhibition in vivo at 0.78 mg/kg,[34],73%
same,IC50,Cytochrome P450 1A2,> 10 µM
same,Cmax,[35],5.4 µM
same,AUC,[36],4.8 µM·h
same,inhibition in vivo at 12.5 mg/kg,[37],121%
same,"fraction unbound at 4 h, 5 µM",[38],0.37
same,Vd,[39],2.5 L/kg
same,Vdss,Mus musculus [40],0.6 L/kg
same,inhibition in vivo at 6.25 mg/kg,[41],101%
